Laboratory results as given in ChEMBL document CHEMBL3351805, “Giffonins A-I, antioxidant cyclized diarylheptanoids from the leaves of the hazelnut tree (Corylus avellana), source of the Italian PGI product "Nocciola di Giffoni"” (J Nat Prod, 2015).

Legend:
Plasma [1] = experiment: Antioxidant activity in human plasma assessed as H2O2/Fe2+-induced lipid peroxidation at 10 uM after 30 mins by TBARS assay; format: functional, cell-free
Method in brief: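 Reaction stopped on ice; TCA/HCl precipitation, centrifugation at 1200g. Supernatant boiled 15 min with thiobarbituric acid in Tris pH 7.0. A532 converted to TBARS via ε = 156 000 M⁻¹ cm⁻¹. Three independent experiments; paired Student's t test.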

Plasma [2] = experiment: Antioxidant activity in human plasma assessed as H2O2-induced lipid peroxidation at 10 uM after 30 mins by TBARS assay; format: functional, cell-free
Method in brief: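 Fresh plasma from medication-free human donors, incubated 30 min at 37 °C with compound (final 0.1–100 μM; DMSO <0.05% final) plus 2 mM H₂O₂. Stopped on ice, then mixed with an equal volume of cold 20% TCA in 0.6 M HCl and spun. Supernatant heated 15 min with 0.12 M TBA in 0.26 M Tris pH 7.0. TBARS read at 532 nm (ε = 156 000 M⁻¹ cm⁻¹). n=3 independent experiments.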

| Structure (SMILES) | inhibition (Plasma [1]) [%] | inhibition (Plasma [2]) [%] |
| --- | --- | --- |
| COc1c2cc(c(OC)c1O)Oc1ccc(cc1)CCCC[C@@H](O)/C=C\2 | 30.8 | 20.8 |
| COc1c2cc(c(OC)c1O)Oc1ccc(cc1)CCC(=O)C[C@@H](O)/C=C\2 | 12 | 12.1 |
| COc1c2cc(c(OC)c1O)Oc1ccc(cc1)CCC(=O)CC/C=C\2 | 63.2 | 64.3 |
| COc1c2cc(c(OC)c1O)Oc1ccc(cc1)CC[C@@H](O)CC/C=C\2 | 28.2 | 16.4 |
| COc1c2cc(c(OC)c1O)Oc1ccc(cc1)[C@@H](O)CC(=O)CC/C=C/2 | 7.3 | 2.2 |
| COc1c2cc(c(OC)c1O)Oc1ccc(cc1)CC[C@@H](O)/C=C/C=C\2 | 35.5 | 37.6 |
| COc1c(O)cc2cc1Oc1ccc(cc1)CC[C@@H](O)/C=C/C=C\2 | 50.6 | 55.8 |
| O=C1/C=C/CCc2ccc(O[C@@H]3O[C@H](CO)[C@@H](O)[C@H](O)[C@H]3O)c(c2)-c2cc(ccc2O[C@@H]2OC[C@H](O)[C@H](O)[C@H]2O)CC1 | 18.1 | 12.6 |
| COc1cc(/C=C/C(=O)CC(=O)/C=C/c2ccc(O)c(OC)c2)ccc1O | 18.6 | 19.2 |
| COc1c2cc(c(OC)c1O)Oc1ccc(cc1)CCC(=O)CC/C=C/2 | 36.8 | 8.1 |
